# From PubChem
# INS promoter inh: inhibitors of insulin promoter-driven GFP, primary screen, imaging, TRM-6 cells (human fetal islet line), eGFP reporter, cell count; AID 1273, 2008; reporter expression induced with tamoxifen; 0.9% of 130,000 active; inhibition, % at 2 µM;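 active means inhibition above the mean plus 3 SD, with well images judged a real hit on visual review, cut at about 60% in these data, passing the limit was not always enough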
# Efa HMGR inh: inhibitors of E. faecalis class II HMGR, primary screen, biochemical, Enterococcus faecalis | HMG-CoA reductase (Enterococcus faecalis, mvaE) | purified E. faecalis HMGR, NADPH absorbance 340 nm kinetic | inhibition, % at 10 µM | 0.41% of 190,000 active | AID 1066, 2008;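 active means inhibition above a set limit, the median over all tested compounds plus 3 SD, cut at about 9.5% in these data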;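 further: enzyme runs in reverse so mevalonate oxidation gives rising NADPH absorbance; 0% = complete reaction with DMSO and 100% = background rate lacking mevalonate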
# BB579 growth dn: growth inhibitors of yeast BB579 in restrictive medium, primary screen, yeast lifespan-shortening project, S. cerevisiae. OD615, 48 h. inhibition, % at 10 µM. 0.51% of 140,000 active;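 active means inhibition above a set limit, 3 SD over the mean compound inhibition, cut at about 44% in these data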
#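 test system = yeast BB579 (DeaD) | buffer or medium = restrictive CSMM-D medium | doses = single compound dose of 10 µM, 0.25% DMSO final | times = 4 h preincubation and 48 h exposure at 30 °C | technique = culture absorbance at 615 nm | benchmarks = amphotericin B 10 µg/mL, positive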
# Yeast lifespan up: compounds extending yeast replicative lifespan, primary screen, S. cerevisiae, OD615; inhibition of the nicotinamide effect, % at 10 µM; AID 775, 2007; S. cerevisiae growth with nicotinamide; deaD strain in restrictive glucose medium; 0.68% of 130,000 active;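 active means inhibition above a set limit, placed 3 SD over the median of all compounds, cut at about 26% in these data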;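 further: 0% = nicotinamide-treated wells and 100% = cells grown without nicotinamide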
#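 Test system – modified budding yeast, DeaD strain · Compound – single dose 10 µM compound, 0.25% DMSO · Times – culture preincubation 4 h, compound exposure 48 h, both 30 °C · Detection – optical density (absorbance) at 615 nm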
# RAM network inh: inhibitors of the yeast RAM network, primary screen, dse1pr::URA3 reporter, 5-FOA selection; inhibition, % at 50 µM; 1.8% of 190,000 active; S. cerevisiae dse1pr::URA3 reporter, 5-FOA growth OD615, 2 d; analog-sensitive cbk1-as2 kinase mutant strain;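 active means inhibition above a set limit, 3 SD over mean compound inhibition, cut at about 8.4% in these data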;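 further: 0% = DMSO-only wells with no growth and 100% = 10 µM 1-NA-PP1 full growth; inhibition rescues growth on 5-FOA so higher OD means more RAM inhibition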
# * = called active by the depositor; x = no result given. The list is not random: actives were taken first. Their share in the collection is about 3.7%.
SMILES,INS promoter inh,Efa HMGR inh,BB579 growth dn,Yeast lifespan up,RAM network inh
CC[C@@H](C)[C@@H](C(=O)N1CCN(C(=O)OC(C)(C)C)CC1)n1cc(CCCCNC(=O)OC(C)(C)C)nn1,x,-1.2,x,x,1.4
Clc1ccccc1N/N=C/c1ccc2c(c1)OCO2,64.3*,-5.8,89.5*,-6.8,-0.1
Cc1ccc(/C(N)=N/OC(=O)c2ccc(C)cc2Cl)cc1,50.0,6.1,57.7*,-6.2,1.1
COc1cccc(C2=NO[C@@H]3C(=O)N(c4ccc5c(c4)OCCO5)C(=O)[C@H]23)c1OC,80.0*,-2.7,4.5,-4.8,1.4
CC1C/C(=N/O)C(C)CN1 (stereo not given),50.0,2.0,-90.1,-9.8,-0.7
CCOC(=O)CN1C(=O)CN(c2ccc(C)cc2)C1=O,x,-3.8,-9.0,-6.1,0.9
COc1cc(OC)cc(C(=O)NC(C(=O)O)C23CC4CC(CC(C4)C2)C3)c1 (stereo not given),46.7,13.9*,x,x,0.4
Cc1ccc(C)c(N(CC(=O)NC2CCCC2)C(=O)c2oc(C(C)(C)C)cc2C)c1,38.7,4.4,-37.8,-4.4,9.5*
CCCCSc1nc(NCc2ccco2)c2c3c(sc2n1)COC(C)(C)C3,-2.3,-2.9,9.4,-3.5,10.1*
COc1ccc(C2=NCC(CSc3nccc(=O)[nH]3)S2)cc1 (stereo not given),85.7*,-7.8,-37.5,-7.0,-0.1
C#CCNC(=O)C1=C[C@H](c2csc3ccccc23)C[C@H](OCc2ccc(CO)cc2)O1,x,1.2,x,x,8.5*
CCNC(=S)N(Cc1ccccc1)Cc1nc2ccccc2c(=O)[nH]1,-31.2,4.2,-1.4,4.1,0.7
CCOc1ccc(-c2c(C)n([O-])c3c([n+]2=O)CCCCC3)cc1,5.3,2.1,x,x,1.0
COc1cc(CNC(C)(C)C)cc(Br)c1OCc1cccs1,x,1.7,-26.3,1.1,0.1
O=S(=O)(Nc1nc(-c2sccc2Cl)cs1)c1cc(Cl)ccc1Cl,9.4,3.0,-24.1,45.5*,3.5
C=CCn1c(C)cc(C(=O)COc2ncnc3sccc23)c1C,x,-2.2,-20.8,44.1*,1.5
Cc1ccc(NC(=S)Nc2ccc(Cl)c(Cl)c2)c(OC(F)F)c1,x,-0.8,85.4*,-8.1,-1.7
N#CCCCn1c(=O)oc2ccccc21,x,14.9*,x,x,-0.2
CCOC(=O)CC(=O)CSc1nc2ccccc2c(=O)n1-c1ccc(C(=O)NCCOC)cc1,-15.8,2.2,-11.6,-1.3,5.0
CCCNC(=O)CC(NS(=O)(=O)c1ccc(OC)cc1)c1ccco1 (stereo not given),x,-10.5,x,x,1.3
COc1ccc(C(=O)N/N=C/c2cn[nH]c2-c2ccc(OC)cc2OC)cc1,65.5*,-4.1,-1.8,0.6,2.6
CCC(C)(C#CCN1CCCCC1)OC(C)=O (stereo not given),-33.3,0.9,x,x,4.8
O=C1CC(c2ccc(Cl)cc2)CC(=O)C1CS(=O)(=O)c1ccccc1 (stereo not given),-63.6,-2.0,x,x,0.6
CCN(CC)CCC(=O)NN,x,0.4,x,x,0.5
O=C(Nc1ccccc1)C1=C[C@@H](c2ccc(C(F)(F)F)cc2)C[C@@H](OCc2ccc(CO)cc2)O1,x,-0.9,x,x,9.7*
SMILES,INS promoter inh,Efa HMGR inh,BB579 growth dn,Yeast lifespan up,RAM network inh
Cc1c(NC(=O)CCc2ccccc2)cccc1[N+](=O)[O-],17.6,-11.2,x,x,0.8
COc1ccc(-c2c(C)nn3c(-c4ccccc4)cc(C)nc23)cc1,x,-4.8,x,x,6.5
CCc1nnc(NC(=O)CSc2nnc(-c3ccoc3C)n2-c2ccccc2)s1,81.4*,0.4,-17.0,-1.9,2.7
NS(=O)(=O)c1cccc(NC(=O)CCSc2ccccc2Cl)c1,-26.7,-5.0,2.1,1.3,1.5
CC1(C)CC(=O)C(=C2SCCCS2)C(=O)C1,-66.7,-2.1,-41.2,20.7,-0.6
COc1ccc(/C=C/C(=O)NC(=S)NNC(=O)c2ccco2)cc1,36.8,9.8*,-35.9,x,1.7
COc1ccccc1OCCCCOc1ccccc1C(C)=O,-12.9,-0.5,-23.0,-6.8,0.4
CC(=O)Nc1ccc(-c2nnc(SCc3c(C)cc(C)cc3C)n2C)cc1,x,-1.1,-2.9,-2.8,8.5*
CCOC(=O)C1(Cc2ccccc2C(F)(F)F)CCN(C(=O)c2cc(C(C)=O)n[nH]2)CC1,x,0.1,x,x,2.1
